Experimental data from ChEMBL document CHEMBL3992558, “Benzimidazole inhibitors from the Niclosamide chemotype inhibit Wnt/β-catenin signaling with selectivity over effects on ATP homeostasis” (Bioorg Med Chem, 2017).
Values belong to the compound of their own block, whether it stands above or below them. The source made the active and inactive calls. The rule behind the calls is not given here.

Assays:
Homo sapiens [1] = species: Homo sapiens; experiment: Inhibition of Wnt/beta-catenin signaling in human U2OS cells expressing GFP-fused Fzd1 assessed as GFP-Fzd1 internalization by measuring number of punctate formed at 12.5 uM after 6 hrs by confocal microscopic method; assay type: cell-based
Summary of the method: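 U2OS cells stably expressing Frizzled1-GFP were plated in confocal dishes for 24 h, then treated with 12.5 μM compound in DMSO or DMSO for 6 h at 37°C and fixed in 4% paraformaldehyde. Confocal images (488-nm excitation) were read twice, blinded, and punctate was scored versus control on a 0–5 scale (0, 1, 3, 5).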

[2] = (§1) Inhibition of Wnt/beta-catenin signaling (unknown origin) expressed in HEK293 cells assessed as inhibition of Wnt3A-stimulated beta-catenin response transcription after 6 hrs by TOPflash dual luciferase reporter gene assay; assay type: cell-based; details: Homo sapiens, HEK293, 6 h
Summary of the method: (§2)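 HEK293 cells stably carrying p8xTOPFlash and Renilla pRL-TK were seeded at confluency and given Wnt-3A conditioned medium (from L Wnt-3A cells) containing compound, 0.04–10 μM, or DMSO for 6 h. Lysates were read by dual-luciferase assay. The DMSO/Wnt3A signal was set as 100%, and curves were fit (mean ± SEM, n ≥ 3). Percent inhibition at 10 μM was reported where no IC50 could be fitted.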

Homo sapiens [3] = species: Homo sapiens; experiment: Inhibition of Wnt/beta-catenin signaling (unknown origin) expressed in HEK293 cells assessed as inhibition of Wnt3A-stimulated beta-catenin response transcription at 10 uM after 6 hrs by TOPflash dual luciferase reporter gene assay relative to control; assay type: cell-based; summary of the method: as §2
HCT-116 [4] = experiment: Effect on ATP homeostasis in human HCT116 cells assessed as reduction in ATP level at 0.5 to 2 uM after 3 hrs in glucose supplemented media by ATP bioluminescent assay; assay type: ADME, cell-based; details: hct-116, 3 h
Summary of the method: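 HCT-116 cells attached overnight on poly-D-lysine plates, then treated 3 h at 37°C in DMEM with 2mM sodium pyruvate, 2mM L-glutamine and 5mM glucose (0.1% final DMSO). ATP was read by luciferase bioluminescence after lysis with Somatic Cell ATP Releasing Reagent, normalized to DMSO control.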

HCT-116 [5] = experiment: Effect on ATP homeostasis in human HCT116 cells assessed as reduction in ATP level at 2 uM after 3 hrs in glucose supplemented media by ATP bioluminescent assay; details: hct-116, 3 h
Homo sapiens [6] = species: Homo sapiens; experiment: as §1; assay type: cell-based; summary of the method: as §2
Homo sapiens [7] = species: Homo sapiens; experiment: Inhibition of Wnt/beta-catenin signaling in human HCT116 cells assessed as downregulation of cytosolic beta-catenin protein expression at 5 uM after 18 hrs by Western blot method; assay type: cell-based
Summary of the method: (§3)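 HCT-116 (McCoy's 5A) or SW480 (MEM) cells, each with 10% FBS, were grown 48 h on poly-D-lysine-coated wells to 60–80% confluency. Fresh medium with compound or DMSO (0.1% final) was added for 18 h. Cytosolic fractions (β-catenin, Axin2) were isolated with hypotonic buffer, or whole cells were lysed in Laemmli buffer (c-Myc, Cyclin D1, Survivin). Immunoblots used β-actin as loading control.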

Homo sapiens [8] = species: Homo sapiens; experiment: Inhibition of Wnt/beta-catenin signaling in human HCT116 cells assessed as downregulation of cytosolic Axin2 protein expression at 5 uM after 18 hrs by Western blot method; assay type: cell-based; summary of the method: as §3
Homo sapiens [9] = species: Homo sapiens; experiment: Inhibition of Wnt/beta-catenin signaling in human HCT116 cells assessed as downregulation of c-Myc protein expression at 5 uM after 18 hrs by Western blot method; assay type: cell-based; summary of the method: as §3
Homo sapiens [10] = species: Homo sapiens; experiment: Inhibition of Wnt/beta-catenin signaling in human HCT116 cells assessed as downregulation of Cyclin D1 protein expression at 5 uM after 18 hrs by Western blot method; assay type: cell-based; summary of the method: as §3
Homo sapiens [11] = species: Homo sapiens; experiment: Inhibition of Wnt/beta-catenin signaling in human HCT116 cells assessed as downregulation of survivin protein expression at 5 uM after 18 hrs by Western blot method; assay type: cell-based; summary of the method: as §3
Homo sapiens [12] = species: Homo sapiens; experiment: Inhibition of Wnt/beta-catenin signaling in human SW480 cells assessed as downregulation of cytosolic beta-catenin protein expression at 5 uM after 18 hrs by Western blot method; assay type: cell-based; summary of the method: as §3
Homo sapiens [13] = species: Homo sapiens; experiment: Inhibition of Wnt/beta-catenin signaling in human SW480 cells assessed as downregulation of cytosolic Axin2 protein expression at 5 uM after 18 hrs by Western blot method; assay type: cell-based; summary of the method: as §3
Homo sapiens [14] = species: Homo sapiens; experiment: Inhibition of Wnt/beta-catenin signaling in human SW480 cells assessed as downregulation of c-Myc protein expression at 5 uM after 18 hrs by Western blot method; assay type: cell-based; summary of the method: as §3
Homo sapiens [15] = species: Homo sapiens; experiment: Inhibition of Wnt/beta-catenin signaling in human SW480 cells assessed as downregulation of Cyclin D1 protein expression at 5 uM after 18 hrs by Western blot method; assay type: cell-based; summary of the method: as §3
Homo sapiens [16] = species: Homo sapiens; experiment: Inhibition of Wnt/beta-catenin signaling in human SW480 cells assessed as downregulation of survivin protein expression at 5 uM after 18 hrs by Western blot method; assay type: cell-based; summary of the method: as §3
HCT-116 [17] = experiment: Effect on ATP homeostasis in human HCT116 cells assessed as reduction in ATP level after 3 hrs in absence of glucose by ATP bioluminescent assay; assay type: ADME, cell-based; details: for IC50: Homo sapiens, HCT-116, 3 h
Summary of the method: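 HCT-116 cells attached overnight on poly-D-lysine plates in McCoy's 5A/10% FBS, then switched to glucose-free DMEM with 2mM sodium pyruvate and 2mM L-glutamine containing compound (0.1% final DMSO). After 3 h at 37°C, 5% CO2, cells were lysed in Somatic Cell ATP Releasing Reagent and ATP was read by luciferase bioluminescence, normalized to DMSO control.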

Homo sapiens [18] = species: Homo sapiens; experiment: Inhibition of Wnt/beta-catenin signaling (unknown origin) expressed in HEK293 cells assessed as inhibition of Wnt3A-stimulated beta-catenin response transcription at 0.16 uM after 6 hrs by TOPflash dual luciferase reporter gene assay relative to control; assay type: cell-based
Summary of the method: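 TOPFlash/Renilla stable HEK293 cells were split from the same batch as parallel ATP assay plates, attached overnight, then treated 6 h with compound in Wnt-3A conditioned medium. Dual-luciferase read-out was taken relative to the DMSO control. Three separate experiments used different cell batches.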

HCT-116 [19] = experiment: Effect on ATP homeostasis in human HCT116 cells assessed as reduction in ATP level at 0.16 uM after 3 hrs in absence of glucose by ATP bioluminescent assay; assay type: ADME, cell-based; parameters: scale not given: the % may be the effect or the level left; details: hct-116, 3 h
HEK293 (Homo sapiens) = experiment: Effect on ATP homeostasis in human HEK293 cells assessed as reduction in ATP level after 3 hrs in absence of glucose by ATP bioluminescent assay; details: HEK293, 3 h

SMILES: Oc1ccc(Cl)cc1-c1nc2cc(F)ccc2[nH]1
Activity (Homo sapiens [1]): 0
IC50 [2]: 7650 nM

SMILES: Cc1ccc(S(=O)(=O)Nc2ccc(Cl)cc2-c2nc3cc([N+](=O)[O-])ccc3[nH]2)cc1
Activity (Homo sapiens [1]): 0
inhibition (Homo sapiens [3]): 48%

SMILES: CS(=O)(=O)Nc1ccccc1-c1nc2cc(C(F)(F)F)ccc2[nH]1
Activity (Homo sapiens [1]): 0
inhibition (Homo sapiens [3]): 74%

SMILES: CCCCCC[C@H]1C(=O)O[C@H](C)[C@H](NC(=O)c2cccc(NC=O)c2O)C(=O)O[C@@H](C)[C@@H]1OC(=O)CC(C)C [ANTIMYCIN A]
Activity (HCT-116 [5]): Toxic

SMILES: N#CC(C#N)=NNc1ccc(OC(F)(F)F)cc1
Activity (HCT-116 [5]): Toxic

SMILES: COc1ccc2[nH]c(-c3cc(Cl)ccc3O)nc2c1
Activity (Homo sapiens [1]): 0
IC50 [2]: 1270 nM

SMILES: CC[C@H]1/C=C/C=C/C[C@@H](C)[C@H](O)[C@@](C)(O)C(=O)[C@@H](C)[C@H](O)[C@@H](C)C(=O)[C@@H](C)[C@H](O)[C@@H](C)/C=C/C(=O)O[C@@H]2[C@H](C)[C@H](CC1)O[C@]1(CC[C@H](C)[C@H](C[C@@H](C)O)O1)[C@H]2C [OLIGOMYCIN]
Activity (HCT-116 [5]): Toxic

SMILES: O=S(=O)(Nc1ccccc1-c1nc2cc(C(F)(F)F)ccc2[nH]1)c1c(F)cccc1F
Activity (Homo sapiens [1]): 0
inhibition (Homo sapiens [3]): 8%

The next lines start with results.

IC50 [2]: 1690 nM
SMILES: Cc1ccc(O)c(-c2nc3cc([N+](=O)[O-])ccc3[nH]2)c1
Activity (Homo sapiens [1]): 0
Activity (HCT-116 [4]): Non-Toxic

IC50 [2]: 120 to 280 nM
IC50 (HCT-116 [17]): 250 nM
Activity (HCT-116 [17]; human, hct-116, 3 h): Dose-dependent effect
Activity (HCT-116 [19]): > 80%
SMILES: O=C(Nc1ccc([N+](=O)[O-])cc1Cl)c1cc(Cl)ccc1O [NICLOSAMIDE]
Activity (Homo sapiens [1]): 5
inhibition (Homo sapiens [6]): Dose-dependent effect
inhibition (Homo sapiens [7]): Active
inhibition (Homo sapiens [8]): Active
inhibition (Homo sapiens [9]): Active
inhibition (Homo sapiens [10]): Active
inhibition (Homo sapiens [11]): Active
inhibition (Homo sapiens [12]): Active
inhibition (Homo sapiens [13]): Active
inhibition (Homo sapiens [14]): Active
inhibition (Homo sapiens [15]): Active
inhibition (Homo sapiens [16]): Active
Activity (HCT-116 [4]): Toxic
inhibition (Homo sapiens [18]): 40 to 50%
EC50 (HEK293 (Homo sapiens)): 56 nM

IC50 [2]: 1540 nM
IC50 (HCT-116 [17]): < 250 nM
SMILES: O=[N+]([O-])c1ccc2nc(-c3cc(Cl)cc(Cl)c3O)[nH]c2c1
Activity (Homo sapiens [1]): 2
Activity (HCT-116 [4]): Toxic

IC50 [2]: 1500 nM
IC50 (HCT-116 [17]): < 250 nM
SMILES: Cc1ccc(S(=O)(=O)Nc2ccc(Cl)cc2C(=O)Nc2ccc([N+](=O)[O-])cc2Cl)cc1
Activity (Homo sapiens [1]): 3
